Experimental findings from ChEMBL document CHEMBL1131442 (J Med Chem, 1998) are described below.

For assay [1], the target named is Cannabinoid receptor 2 (Mus musculus, UniProt P47936). As to the kind of experiment: Binding affinity towards Cannabinoid receptor 2 from mouse spleen membranes using 0.8 nM [3H]CP-55940 as radioligand. It is filed as tissue-based. Put shortly: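 Mouse spleen membranes, no PMSF pretreatment (amidase absent). Each well held ~30 μg membrane in TME (25 mM Tris-HCl, 5 mM MgCl2, 1 mM EDTA, pH 7.4) with 0.1% fatty acid-free BSA, 0.8 nM [3H]CP-55,940 and varied analogue concentrations, 1 h. Bound ligand was collected on GF/C filters and counted by scintillation.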

The target of assay [2] is T1, Cannabinoid receptor 1 (Rattus norvegicus, UniProt P20272). As to the kind of experiment: Binding affinity towards cannabinoid receptor 1 from rat forebrain membranes in the absence of phenylmethanesulfonylfluoride (PMSF) using 0.8 nM [3H]CP-55940 as radioligand. The arrangement: species or system Membrane. Put shortly: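 Rat forebrain membranes were used without PMSF treatment. Bound ligand was separated by filtration and counted by scintillation. IC50 from nonlinear regression was converted to Ki by Cheng–Prusoff.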

Assay [3] has as its target T1, Cannabinoid receptor 1. Briefly: Binding affinity towards cannabinoid receptor 1 from rat forebrain membranes in the presence of phenylmethanesulfonylfluoride (PMSF) using 0.8 nM [3H]CP-55940 as radioligand. The arrangement: species or system Membrane.
For assay [4], the species on record is Rattus norvegicus. As to the kind of experiment: Effective concentration required for stimulation of [35S]GTP-gamma-S, binding in rat microsomal membranes expressed as log EC50. It is filed as functional. Put shortly:
(§1)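 Rat brain membranes (cerebellum removed) were sucrose-gradient purified. Membrane (40–50 μg protein) was incubated 1 h at 30 °C in 10 mM Tris, 100 mM NaCl, 5 mM MgCl2, 0.1% BSA with GDP, [35S]GTPγS and eight analogue concentrations. Nonspecific binding was defined with 10 μM GTPγS, and buffer alone set the baseline. Bound label was collected on GF/B filters and counted. Two experiments were run, each point in […].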
A general note: Binding of GTPγS marks nucleotide exchange on a G protein.

For assay [5], the species on record is Rattus norvegicus. Briefly: Effective concentration required for stimulation of [35S]GTP-gamma-S, binding in rat microsomal membranes. The format is functional. Put shortly:
as §1

The species named for assay [6] is Rattus norvegicus. As to the kind of experiment: Maximal stimulation of [35S]GTP-gamma-S, binding in rat microsomal membranes expressed as Emax. The format is functional. Put shortly:
as §1

T1 sequence (P20272 whole entry): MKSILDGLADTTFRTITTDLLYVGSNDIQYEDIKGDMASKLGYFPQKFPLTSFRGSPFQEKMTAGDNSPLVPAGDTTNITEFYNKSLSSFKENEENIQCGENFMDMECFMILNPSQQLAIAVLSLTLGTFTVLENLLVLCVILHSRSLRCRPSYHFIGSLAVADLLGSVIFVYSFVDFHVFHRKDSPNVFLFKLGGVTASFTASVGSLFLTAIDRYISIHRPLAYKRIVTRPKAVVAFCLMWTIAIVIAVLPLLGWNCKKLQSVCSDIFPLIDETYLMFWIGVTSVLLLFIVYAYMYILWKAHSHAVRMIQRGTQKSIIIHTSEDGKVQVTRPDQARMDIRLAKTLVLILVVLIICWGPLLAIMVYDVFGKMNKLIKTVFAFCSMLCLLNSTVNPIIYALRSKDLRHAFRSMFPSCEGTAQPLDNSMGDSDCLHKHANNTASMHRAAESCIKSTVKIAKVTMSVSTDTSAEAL
Sequence of Cannabinoid receptor 2 (P47936 whole entry): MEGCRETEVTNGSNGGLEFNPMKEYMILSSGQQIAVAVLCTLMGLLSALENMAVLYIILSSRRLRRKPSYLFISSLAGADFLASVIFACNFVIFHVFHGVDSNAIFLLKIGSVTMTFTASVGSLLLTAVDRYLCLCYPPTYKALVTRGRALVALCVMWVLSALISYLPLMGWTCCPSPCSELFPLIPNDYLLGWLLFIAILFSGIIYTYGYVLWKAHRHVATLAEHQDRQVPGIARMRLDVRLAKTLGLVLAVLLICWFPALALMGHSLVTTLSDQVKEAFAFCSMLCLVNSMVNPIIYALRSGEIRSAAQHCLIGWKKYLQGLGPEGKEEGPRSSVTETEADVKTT

As to `CCCCC/C=C\C/C=C\C/C=C\C/C=C\CCCC(=O)NCC(C)C`, the Ki (as a rule, the dissociation constant of the complex between target and ligand, obtained from inhibition or displacement) worked out at 0.84 µM in assay [1], 0.0981 µM in assay [2] and 0.0902 µM in assay [3].
Take `CCCCCCC(C)(C)c1ccc([C@@H]2C[C@H](O)CC[C@H]2CCCO)c(O)c1` [CP-55940]: the EC50 (usually the midpoint of the concentration-response curve) in assay [4] is 20000 µM; in assay [5], 0.1 µM. Also, in assay [6], the Emax (in general, the greatest response seen or fitted, relative to the assay's reference) amounted to 145%.
For `CCCCC/C=C\C/C=C\C/C=C\C/C=C\CCCC(=O)NC[C@H](C)O`, the results for the Ki in assay [1], in assay [2] and in assay [3] were 0.771 µM, 0.11 µM and 0.0356 µM, respectively.
`Cc1c(C(=O)c2cccc3ccccc23)c2cccc3c2n1[C@H](CN1CCOCC1)CO3` [WIN-552122] displayed an EC50 in assay [5] of 0.18 µM. The molecule further came in with a maximal effect (Emax) in assay [6] of 150%.
On to `CCCCCCCC/C=C\CCCCCCCC(=O)N[C@H](C)CO`, for which the Ki in assay [1] came out at 26 µM; in assay [2] it was 33 µM; in assay [3], 19 µM.
In the same order, the values of `CCCCC/C=C\C/C=C\CCCCCCCC(=O)N[C@H](C)CO` are 21 µM, 21 µM and 21 µM.
`C#CCNC(=O)CCC/C=C\C/C=C\C/C=C\C/C=C\CCCCC`: the Ki is 0.29 µM in assay [1], 4.9 µM in assay [2] and 0.0108 µM in assay [3]. Further, the EC50 is 20000 µM in assay [4] and 0.1 µM in assay [5]. Besides, in assay [6], the Emax stood at 143%.
For `CCCCC/C=C\C/C=C\C/C=C\C/C=C\CCCC(=O)N[C@@H](C)CC`, the Ki in assay [1] worked out at 3.2 µM; in assay [3], 0.287 µM.
Consider `CCCCC/C=C\C/C=C\C/C=C\C/C=C\CCCC(=O)NCCF`, for which the Ki came out at 0.908 µM in assay [1], 4.64 µM in assay [2] and 0.0267 µM in assay [3].
Turning to `CCCCC/C=C\C/C=C\C/C=C\C/C=C\CCCC(=O)N[C@H](C)CO` [METHANANDAMIDE], the inhibitory constant (Ki) in assay [1] stood at 0.868 µM. In assay [5], this molecule yielded an EC50 of 0.33 µM. For the same molecule, in assay [6], the Emax was 148%.
`CCCCC/C=C\C/C=C\C/C=C\C/C=C\CCCC(=O)N[C@@H](C)CO` had a Ki in assay [1] of 8.22 µM.
On to `CCCCCCCC/C=C\CCCCCCCC(=O)NCCO` [OLEOYLETHANOLAMIDE], for which the inhibition constant Ki in assay [1] came to 31 µM; in assay [2] it was 44 µM.
In the same order, the values of `CCCCCCCC/C=C\CCCCCCCC1=NCCO1` are 31 µM and 14 µM.
For the molecule `CCCCC/C=C\C/C=C\C/C=C\C/C=C\CCCCNC(=O)COC(C)=O`, the Ki was over 10 µM in assay [1] and 0.419 µM in assay [2].
In the case of `CCCCC/C=C\C/C=C\C/C=C\C/C=C\CCCC(=O)N[C@H](C)CC`, the Ki in assay [1] was found to be 1.33 µM; in assay [2], 0.143 µM; in assay [3], 0.0736 µM.
In the case of `CCCCC/C=C\C/C=C\C/C=C\C/C=C\CCCC(=O)NCCCl`, the inhibition constant Ki worked out at 0.195 µM in assay [1], 3.4 µM in assay [2] and 0.00529 µM in assay [3]. Besides, the EC50 in assay [5] came to 0.42 µM. The same molecule came in with a maximal response (Emax) in assay [6] of 162%.
In assay [1], `CCCCC/C=C\C/C=C\CCCCCCCC(=O)NCCO` [LINOLEOYLETHANOLAMIDE] gave a Ki of 25 µM.
As for `CCCCC/C=C\C/C=C\C/C=C\C/C=C\CCCC(=O)NCC(F)(F)F`, the values for the Ki in assay [1], in assay [2] and in assay [3] were 0.718 µM, 2.38 µM and 0.0362 µM, respectively.
In turn, `CCCCC/C=C\C/C=C\CCCCCCCC1=NCCO1` registered a Ki in assay [1] of 20 µM.
Take `CCCCC/C=C\C/C=C\C/C=C\C/C=C\CCCC(=O)NC[C@@H](C)O`: the Ki in assay [1] is 1.79 µM; in assay [2], 0.63 µM; in assay [3], 0.13 µM.
The like results for `C=CCNC(=O)CCC/C=C\C/C=C\C/C=C\C/C=C\CCCCC` were, in that order, 0.226 µM, 2.98 µM and 0.00991 µM.
The like results for `CCCCC/C=C\C/C=C\C/C=C\C/C=C\CCCC(=O)NC(C)CC` (stereo not drawn) were, in that order, 2.2 µM, 0.158 µM and 0.0832 µM.
The like results for `CCCCC/C=C\C/C=C\C/C=C\C/C=C\CCCC(=O)NC(C)(C)C` were, in that order, 1.14 µM, 0.105 µM and 0.0512 µM.
As for `CCCCC/C=C\C/C=C\C/C=C\C/C=C\CCCC(=O)NCCCCl`, the Ki in assay [1] was 0.193 µM; in assay [2] it was 0.387 µM; in assay [3] it was 0.0256 µM.
`CCCCC/C=C\C/C=C\C/C=C\C/C=C\CCCC1=N[C@H](C)CO1`: the results for the Ki in assay [1] and in assay [2] were 6800 µM and 0.679 µM, respectively.
